PolyA inh – blocks polyadenylation in yeast reporter cells. S. cerevisiae SKY197-pL101 polyadenylation reporter, beta-gal luminescence; efflux-impaired pdr1/pdr3 knockout yeast; score 100 = 6 SD above DMSO. activity score, % at 12 µM. hit rate 0.02% among 300,000. AID 1875;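 active = lowest replicate activity score at least 50, where 100 means six control SD above control mean; inconclusive = lowest score under 50 but half or more replicates reach 50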;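 also: yeast exposed to compound for 9 h at 30 °C; higher score means more reporter readthrough which indicates perturbed polyadenylation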
NALP1 yeast inh – blocks the NALP1 inflammasome reconstituted in yeast; S. cerevisiae NALP1/ASC/caspase-1 growth, X-gal OD620, 72 h; inhibition, % at 10 µM; hit rate 0.61% among 280,000; in the data active = inhibition mostly above about 24%, no sharp cut-off; inactive = mostly below about 32%
NALP3 yeast inh – blocks the NALP3 inflammasome reconstituted in yeast; AID 2825; inhibition, % at 10 µM; Yeast reconstituted NLRP3/ASC/caspase-1, beta-gal luminescence, 24 h; hit rate 0.39% among 330,000;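 active = inhibition of 50% or more; inactive = inhibition below 50%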;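 also: plate controls were induced DMSO wells for no effect and uninduced yeast grown without galactose for full effect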
VIM-2 inhibitor – inhibitors of Pseudomonas aeruginosa VIM-2 metallo-beta-lactamase; purified VIM-2, nitrocefin hydrolysis, epi-absorbance fluorescence; inhibition, % at 5.6 µM; hit rate 0.89% among 290,000; AID 1527;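 active = inhibition above the mean of all tested compounds plus 3 SD, cutoff set per screening run, cut at about 7.5% in these data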;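 also: red hydrolysis product quenches plate fluorescence so inhibitors raise well fluorescence; 0% = enzyme with DMSO and 100% = DMSO without enzyme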
SUMO Mot1 rescue – blocks SUMOylation pathway, rescuing yeast Mot1-301 growth; AID 2716; hit rate 1% among 320,000; S. cerevisiae Mot1-301 growth rescue, ATP luminescence, 38.5C; percent above DMSO median, 100 means doubled; growth rescue, % at 18.8 µM;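 active = every valid replicate shows activation above 250% relative to neutral control wells; inactive = the rest, any valid replicate at or below 250%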;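 also: OY570 slx delta 5 strain wells were the positive control but not used for scaling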
IMP-1 inh – blocks Pseudomonas aeruginosa IMP-1 metallo-beta-lactamase | purified IMP-1, nitrocefin hydrolysis, epi-absorbance fluorescence | inhibition, % at 5.6 µM | hit rate 0.45% among 290,000;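 active = inhibition above the mean plus 3 SD of all compounds in the same screening run, cut at about 4.5% in these data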;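 also: 0% = IMP-1 with DMSO and 100% = DMSO wells lacking enzyme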
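Assay system: purified recombinant IMP-1 beta-lactamase. Input: IMP-1 0.2 nM before substrate addition. Buffer or medium: Zinc- and detergent-supplemented HEPES buffer, pH 7.1. Schedule: 25 °C, 15 min preincubation, 25 min reaction. Signal: Epi-absorbance fluorescence, 480 nm excitation, 530 nm emission. Evaluation: percent inhibition from optical density relative to buffer-blank wells.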
NALP3 confirm – NALP3 inhibition confirmation in yeast. shares compounds with NALP3 yeast inh. yeast expressing human NALP3, luminescence. inhibition, % at 10 µM. hit rate 81% among 1,300; in the data active = inhibition above about 48%
Casp1-ASC yeast – counter-screen for NALP3 inhibitors: yeast caspase-1-ASC; shares compounds with NALP3 yeast inh; yeast expressing Caspase-1-ASC, luminescence counter screen; inhibition, % at 10 µM; hit rate 66% among 1,000; AID 488784
NALP3 yeast rt – yeast NALP3 inhibition, confirmed on retest; shares compounds with NALP3 yeast inh; yeast expressing human NALP3, luminescence read-out; inhibition, % at 10 µM; hit rate 53% among 1,000; AID 488794
* = called active by the depositor; ? = inconclusive; / = no result shown. Only some compounds are listed: those with a hit (about 2.9% of all), similar ones and a draw of the others. Rule as the data show it, unless noted: active = inhibition above about 50%; inactive = the rest.

SMILES	PolyA inh	NALP1 yeast inh	NALP3 yeast inh	VIM-2 inhibitor	SUMO Mot1 rescue	IMP-1 inh	NALP3 confirm	Casp1-ASC yeast	NALP3 yeast rt
CCOC(=O)c1cnc2ccc(OCC)cc2c1NCCN1CCOCC1	-12.7	18.9	14.5	-2.1	2.1	-4.4	/	/	/
COc1ccc(NC(=O)CSc2ccc3nnc(-c4ccccn4)n3n2)cc1OC	5.1	-3.3	-2.3	-0.9	-4.0	-1.8	/	/	/
CC(=O)/C(N=Nc1ccc(OC(F)(F)F)cc1)=C(\C)O	0.0	/	12.7	-3.1	15.2	-2.0	/	/	/
Cc1ccc(S(=O)(=O)N2CCN(c3cccc(C)c3)CC2)cc1	-23.1	7.1	19.7	1.5	-2.8	-1.0	/	/	/
COc1ccc(CCN(CC(=O)NCc2ccc(F)cc2)C(=O)c2snc(C(N)=O)c2N)cc1OC	3.0	-1.4	17.1	-2.5	-6.8	-2.5	/	/	/
COc1ccccc1CNC(=O)CN(C)CC(=O)Nc1ccccc1Br	/	/	5.3	/	16.3	/	/	/	/
CC(C)(O)c1cc2ccc(C#Cc3ccsc3)cc2c(=O)o1	/	/	65.3*	/	-9.0	/	51.4*	67.2*	58.1*
O=C(OCC(=O)c1c[nH]c2ccccc12)c1ccc([N+](=O)[O-])s1	-105.0	-2.0	83.6*	-0.1	22.3	-0.3	91.3*	85.6*	91.7*
C#CCNc1cc(C)nc2ncnn12	/	5.7	-1.7	1.1	-2.7	-0.4	/	/	/
O=C(Nc1ccccc1)C(=O)c1c[nH]c2ccccc12	5.1	-10.7	57.6*	-2.9	1.8	-3.2	75.4*	42.2	49.7
O=Cc1ccc2cccnc2n1	6.0	16.2	-16.0	-2.3	-7.7	-5.7	/	/	/
c1ccc(-n2ncc3c(N4CCCCC4)ncnc32)cc1	-12.6	11.0	59.6*	0.5	15.2	-3.5	60.7*	69.3*	60.8*
CCN1CCN(c2cc(C)c3cc(NC(=S)N4CCCC(C)C4)ccc3n2)CC1 (stereo unspecified)	-3.9	-3.5	1.7	-0.5	4.3	-2.1	/	/	/
COc1cc(NC(=O)CN2C(=O)CN(C)C2=O)c(C)cc1[N+](=O)[O-]	0.2	16.6	81.4*	-0.9	-6.5	1.3	33.8	/	/
CCOC(=O)Nc1ccc(S(=O)(=O)NC2CCCCC2)cc1	8.7	3.4	56.8*	-2.2	17.0	-2.5	68.4*	/	/
Nc1c(-c2ccccc2)cnn1-c1cccc(C(F)(F)F)c1	-3.4	42.8	59.6*	1.9	11.4	0.6	62.3*	61.9*	52.9*
CCN(CC)S(=O)(=O)c1cc(C)c(C)cc1Br	16.6	-103.1	58.2*	-4.6	337.3	-1.9	54.5*	53.2*	41.1
CCc1ccc2oc(-c3ccc(OC)cc3)cc(=Nc3c(C)n(C)n(-c4ccccc4)c3=O)c2c1	-19.6	-3.8	52.9*	1.5	3.3	-2.9	42.0	53.5*	43.4
COc1ccc(-c2cc(=Nc3ccc(C(=O)O)cc3)c3cc(C)ccc3o2)cc1	-20.7	4.1	53.0*	-2.5	21.9	-0.8	71.6*	56.6*	41.0
CC[C@@H](C)C(N)c1cn([C@@H](CCC(=O)O)C(=O)N2CCNCC2)nn1 (stereo partly specified)	21.3	4.7	15.7	1.5	5.8	-1.2	/	/	/
O=C(NC(=S)Nc1ccccc1Br)C1CCCCC1	/	/	53.3*	/	110.5	/	47.2	59.4*	34.1
CC(CN1CCCC1)OC(=O)c1ccccc1Cl (stereo unspecified)	-0.1	-5.7	13.1	1.1	11.8	-2.0	/	/	/
COc1ccc(Cc2nc3ccc(C(=O)N(C)CCCN4CCOCC4)cc3o2)cc1	-4.1	-7.1	9.9	0.2	9.8	-4.4	/	/	/
O=C(Nc1cccc(Cl)c1)C1COc2ccccc2O1 (stereo unspecified)	-5.5	6.6	19.2	-1.4	11.4	-2.7	/	/	/
CCCNC(=O)c1c(O)c2cccc3c2n(c1=O)CCC3	7.1	-1.2	/	0.6	9.7	-3.5	/	/	/
O=C(NC1CC1)C1=C[C@H](C2CCCCC2)C[C@H](OCc2ccc(CO)cc2)O1	-5.3	7.5	57.5*	-0.1	-6.4	-0.4	60.5*	62.3*	45.9
O=C(/C=C/c1ccccc1)c1c[nH]c2ccccc12	-8.5	0.1	50.2*	-2.1	-8.9	-1.1	62.6*	/	/
Nc1c(-c2cccc(Cl)c2)cnn1-c1cccc(C(F)(F)F)c1	0.4	23.0	53.5*	-1.3	25.3	-3.3	72.5*	65.0*	50.2*

Assay outcomes from PubChem BioAssay.
